{"data": "Experimental data from different studies"}
{"SMILES": "C[C@]12CC[C@H](n3ccnc3)CC1=CC[C@@H]1[C@@H]2CC[C@]2(C)C(n3cnc4ccccc43)=CC[C@@H]12.Cl.Cl", "test system": "male CD-1 mouse, plasma", "setting": "intravenous, 1 mg/kg", "measurement": "half-life", "result": "17.5 h"}
{"SMILES": "N#Cc1ccccc1OC(=O)NCCCCCn1ccc2ccc(F)cc21", "assay": "HPLC", "measurement": "chromatographic logP", "result": 3.9}
{"SMILES": "N=c1c2c(-c3ccccc3)c(-c3ccccc3)n(Cc3ccccc3)c2ncn1[C@H]1CC[C@H](O)CC1", "test system": "female minipig, plasma", "setting": "oral, 2.5 mg/kg, single dose", "measurement": "half-life", "result": "98.4 h"}
{"SMILES": "Cc1cc(C)nc(Nc2ncc(C(=O)NCCc3c(C)[nH]c4ccccc34)cn2)c1", "assay": "metabolic stability", "test system": "dog, liver microsomes", "setting": "1 µM", "measurement": "microsomal CLint", "result": "72 µL/min/mg"}
{"SMILES": "CCN(CC)CCCC[C@H](NC(=O)[C@H](CC(C)C)NC(=O)[C@H](C)NC(=O)[C@H](Cc1ccccc1)NC(=O)c1ccc(C(C)(C)C)cc1)C(=O)N[C@@H](CO)C(=O)OC", "test system": "male Swiss mouse, blood", "setting": "intravenous, 3 mg/kg", "measurement": "half-life", "result": "0.09 h"}
{"SMILES": "Cc1ccncc1OC(=O)NCCCCCn1ccc2ccc(F)cc21", "assay": "HPLC", "measurement": "chromatographic logP", "result": 2.7}
{"SMILES": "CC[C@H]1CN2CC[C@H]1C[C@@H]2[C@@H](O)c1ccnc2ccc(OC)cc12", "test system": "water", "measurement": "logP", "result": 3.43}
{"SMILES": "O=C(O)c1ccc(OC(=O)N2CCC(CCn3ccc4ccc(F)cc43)CC2)cc1", "assay": "HPLC", "measurement": "chromatographic logP", "result": 3.6}
{"SMILES": "CN[C@H](CC(C)C)C(=O)N[C@H]1C(=O)N[C@@H](CC(N)=O)C(=O)N[C@H]2C(=O)NC3C(=O)N[C@H](C(=O)N[C@H](C(=O)NCCC[N+](C)(C)C)c4cc(O)cc(O)c4-c4cc3ccc4O)[C@H](O)c3ccc(c(Cl)c3)Oc3cc2cc(c3OC2OC(CO)C(O)[C@H](O)[C@@H]2O[C@H]2CC(C)(NCc3ccc(-c4ccc(Cl)cc4)cc3)[C@H](O)[C@H](C)O2)Oc2ccc(cc2Cl)[C@H]1O (some centres unmarked)", "test system": "mouse, plasma", "setting": "intravenous, 10 mg/kg", "measurement": "half-life", "result": "7 h"}
{"SMILES": "CCCCCCCC/C=C\\CCCCCCCC(=O)OC[C@](C)(O)C[C@@H]1NC(=O)[C@@H]2Cc3c([nH]c4ccccc34)SC[C@H](NC(=O)[C@@H]([C@H](C)O)NC(=O)[C@H](C)NC1=O)C(=O)N1C[C@@H](O)C[C@H]1C(=O)N[C@@H](C)C(=O)N2", "measurement": "logP", "result": 1.7}
{"SMILES": "O=C(NCCCCCn1ccc2ccc(F)cc21)Oc1ccc(F)cc1", "assay": "HPLC", "measurement": "chromatographic logP", "result": 4.2}
{"SMILES": "Cc1ccccc1C(=O)NN=Cc1ccc(O)c(Br)c1", "test system": "mouse, plasma", "setting": "intravenous, 1.6 mg/kg", "measurement": "half-life", "result": "1.24 h"}
{"SMILES": "NCC(=O)Nc1ccc(-n2nc(C(F)(F)F)cc2-c2ccc3c(ccc4ccccc43)c2)cc1", "test system": "mouse, plasma", "setting": "oral, 80 mg/kg, single dose", "measurement": "half-life", "result": "22 h"}
{"SMILES": "C=C[C@H]1C[N@@]2CC[C@H]1C[C@@H]2[C@@H](O)c1ccnc2ccccc12", "test system": "water", "measurement": "logP", "result": 2.82}
{"SMILES": "C[C@]12CC[C@H](O)CC1=CC[C@@H]1[C@@H]2CC[C@]2(C)C(n3cnc4ccccc43)=CC[C@@H]12.Cl", "test system": "mouse, plasma", "setting": "intravenous, 1 mg/kg", "measurement": "half-life", "result": "1.02 h"}
{"SMILES": "O=C(NCCCCCn1ccc2ccc(F)cc21)Oc1cccc2[nH]ccc12", "assay": "HPLC", "measurement": "chromatographic logP", "result": 3.5}
{"SMILES": "Nc1nc(-c2ccccc2)nc2[nH]nc(Nc3ccc(C(F)(F)F)cc3)c12", "test system": "mouse, plasma", "setting": "oral, 100 mg/kg, 6 h", "measurement": "concentration", "result": "802 ng/mL"}
